Measured values as given in ChEMBL document CHEMBL4665863 (Bioorg Med Chem, 2020).
In brackets after ≈: the same amount, converted by molar mass. Activity calls are given as the source filed them. The calls are words filed in the database; no cut-off is given here.

Legend:
[1] = tested on: Staphylococcus aureus; experiment: Bacteriostatic activity against Staphylococcus aureus clinical isolate assessed as ratio of MBC to MIC; assay type: functional
[2] = tested on: Staphylococcus aureus; experiment: Bacteriostatic activity against penicillin-resistant Staphylococcus aureus assessed as ratio of MBC to MIC; assay type: functional
[3] = tested on: Staphylococcus aureus; experiment: Bacteriostatic activity against methicillin-resistant Staphylococcus aureus ATCC43300 assessed as ratio of MBC to MIC; assay type: functional
[4] = tested on: Staphylococcus aureus; experiment: Bacteriostatic activity against Staphylococcus aureus ATCC25923 assessed as ratio of MBC to MIC; assay type: functional
[5] = tested on: Staphylococcus aureus; experiment: Bactericidal activity against Staphylococcus aureus clinical isolate assessed as reduction in number of colony forming units incubated for 24 hrs followed by re-plating and reincubation on tryptic soy agar plate for 24 hrs; assay type: functional
[6] = tested on: Staphylococcus aureus; experiment: Bactericidal activity against penicillin-resistant Staphylococcus aureus assessed as reduction in number of colony forming units incubated for 24 hrs followed by re-plating and reincubation on tryptic soy agar plate for 24 hrs; assay type: functional
[7] = tested on: Staphylococcus aureus; experiment: Bactericidal activity against methicillin-resistant Staphylococcus aureus ATCC43300 assessed as reduction in number of colony forming units incubated for 24 hrs followed by re-plating and reincubation on tryptic soy agar plate for 24 hrs; assay type: functional
[8] = tested on: Staphylococcus aureus; experiment: Bactericidal activity against Staphylococcus aureus ATCC25923 assessed as reduction in number of colony forming units incubated for 24 hrs followed by re-plating and reincubation on tryptic soy agar plate for 24 hrs; assay type: functional
[9] = tested on: Staphylococcus aureus; experiment: Antibacterial activity against Staphylococcus aureus clinical isolate incubated for 24 hrs by CLSI-based broth microdilution method; assay type: functional
[10] = tested on: Staphylococcus aureus; experiment: Antibacterial activity against Staphylococcus aureus ATCC25923 incubated for 24 hrs by CLSI-based broth microdilution method; assay type: functional
[11] = tested on: Staphylococcus aureus; experiment: Antibacterial activity against methicillin-resistant Staphylococcus aureus ATCC43300 incubated for 24 hrs by CLSI-based broth microdilution method; assay type: functional
[12] = tested on: Bacillus subtilis; experiment: Inhibition of ftsZ in Bacillus subtilis assessed as increase in enzyme polymerization kinetics at 10 ug/ml measured for 30 mins by microtiter plate-based light scattering assay; conditions: dose 10.0 µg/ml
[13] = tested on: Staphylococcus aureus; experiment: Potency index, ratio of linezolid MIC to test compound MIC for antibacterial activity against penicillin-resistant Staphylococcus aureus incubated for 24 hrs by CLSI-based broth microdilution method; assay type: functional
[14] = tested on: Staphylococcus aureus; experiment: Potency index, ratio of PC190723 MIC to test compound MIC for antibacterial activity against penicillin-resistant Staphylococcus aureus incubated for 24 hrs by CLSI-based broth microdilution method; assay type: functional
[15] = tested on: Staphylococcus aureus; experiment: Potency index, ratio of linezolid MIC to test compound MIC for antibacterial activity against methicillin-resistant Staphylococcus aureus ATCC43300 incubated for 24 hrs by CLSI-based broth microdilution method; assay type: functional
[16] = tested on: Staphylococcus aureus; experiment: Potency index, ratio of ciprofloxacin MIC to test compound MIC for antibacterial activity against methicillin-resistant Staphylococcus aureus ATCC43300 incubated for 24 hrs by CLSI-based broth microdilution method; assay type: functional
[17] = tested on: Staphylococcus aureus; experiment: Potency index, ratio of PC190723 MIC to test compound MIC for antibacterial activity against methicillin-resistant Staphylococcus aureus ATCC43300 incubated for 24 hrs by CLSI-based broth microdilution method; assay type: functional
[18] = tested on: Staphylococcus aureus; experiment: Bactericidal activity against Staphylococcus aureus clinical isolate assessed as reduction in number of colony forming units at 4XMIC incubated for 9 hrs by Time-kill assay; assay type: functional
[19] = tested on: HeLa; experiment: Cytotoxicity against human Hela cells assessed as reduction in cell viability incubated for 48 hrs by MTT assay; assay type: cell-based
In short: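 HeLa (human cervical cancer) cells were exposed continuously for 48 h, and viability was read by MTT.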

[20] = tested on: Staphylococcus aureus; experiment: In-vivo antibacterial activity against Staphylococcus aureus infected in KM mouse model assessed as reduction in bacterial load in blood at 10 mg/kg, iv administered thrice daily and measured after 48 hrs; assay type: functional, organism-based
In short: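 Groups of four KM mice (average 20 g) were infected i.v. with 8.5 × 10⁸ CFU of a clinical S. aureus isolate resistant to CIP and ERY, in 0.15 mL saline. Treatment was 10 mg/kg i.v. three times daily. Vehicle was 2% DMAC, 30% PEG400/PG (1:1) and 5% HPβCD in water; vehicle and LIN arms were included. At 48 h, retro-orbital blood (0.1 mL) was plated on TSA for CFU counts.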

[21] = tested on: Bacillus subtilis; experiment: Inhibition of ftsZ in Bacillus subtilis assessed as increase in enzyme polymerization kinetics at 5 ug/ml measured for 30 mins by microtiter plate-based light scattering assay; conditions: dose 5.0 µg/ml
In short: (§1)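 Purified recombinant B. subtilis FtsZ was used. Polymerization was followed as light scattering in microtiter plates, read as time-dependent absorbance at 340 nm at several compound concentrations. Vehicle, CIP and LIN served as controls.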

[22] = tested on: Bacillus subtilis; experiment: Inhibition of FtsZ in Bacillus subtilis ATCC9372 assessed as inhibition of bacterial cell elongation by measuring bacterial cell length at 0.25 ug/ml incubated for 18 hrs by phase contrast microscopic analysis (reference value: 2.28 +/- 0.29 um); conditions: dose 0.25 µg/ml
In short: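 Compound at 0.25 μg/mL, compared with untreated cells, imaged by microscopy. For B. subtilis ATCC9372, cell length was measured (n = 15). For S. aureus ATCC CI, cell diameter was measured (n = 15). Mean and SD were reported.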

[23] = tested on: Staphylococcus aureus; experiment: Bactericidal activity against Staphylococcus aureus clinical isolate assessed as reduction in number of colony forming units at 1XMIC incubated for 24 hrs by Time-kill assay; assay type: functional
[24] = tested on: Staphylococcus aureus; experiment: Bactericidal activity against Staphylococcus aureus clinical isolate assessed as reduction in number of colony forming units at 2XMIC incubated for 12 hrs by Time-kill assay; assay type: functional
[25] = tested on: Staphylococcus aureus; experiment: Bactericidal activity against Staphylococcus aureus clinical isolate assessed as reduction in number of colony forming units at 0.5 times MIC incubated for 24 hrs by Time-kill assay; assay type: functional, organism-based
[26] = tested on: Bacillus subtilis; experiment: Inhibition of ftsZ in Bacillus subtilis assessed as increase in enzyme polymerization kinetics measured for 30 mins by microtiter plate-based light scattering assay; in short: as §1
[27] = tested on: Pseudomonas aeruginosa; experiment: Antibacterial activity against Pseudomonas aeruginosa ATCC27853 incubated for 24 hrs by CLSI-based broth microdilution method; assay type: functional
[28] = tested on: Escherichia coli; experiment: Antibacterial activity against Escherichia coli ATCC25922 incubated for 24 hrs by CLSI-based broth microdilution method; assay type: functional; conditions: ATCC 25922
[29] = tested on: Staphylococcus aureus; experiment: Antibacterial activity against penicillin-resistant Staphylococcus aureus incubated for 24 hrs by CLSI-based broth microdilution method; assay type: functional
[30] = tested on: Bacillus pumilus; experiment: Antibacterial activity against Bacillus pumilus CMCC63202 incubated for 24 hrs by CLSI-based broth microdilution method; assay type: functional
[31] = tested on: Bacillus subtilis; experiment: Antibacterial activity against Bacillus subtilis ATCC9372 incubated for 24 hrs by CLSI-based broth microdilution method; assay type: functional
[32] = tested on: Staphylococcus aureus; experiment: Inhibition of FtsZ in Staphylococcus aureus clinical isolate assessed as inhibition of bacterial cell elongation by measuring bacterial cell diameter at 0.25 ug/ml incubated for 18 hrs by phase contrast microscopic analysis (reference value: 0.79 +/- 0.05 um); conditions: dose 0.25 µg/ml

SMILES	Ratio [1]	Ratio [2]	Ratio [3]	Ratio [4]	MBC [5]	MBC [6]	MBC [7]	MBC [8]	MIC [9]	MIC [10]	MIC [11]	inhibition [12]	Activity [20]	FtsZ polymerization increase (active/inactive call) [21]	MIC [27]	MIC [28]	MIC [29]	MIC [30]	MIC [31]	also measured
CC[C@H]1OC(=O)[C@H](C)[C@@H](O[C@H]2C[C@@](C)(OC)[C@@H](O)[C@H](C)O2)[C@H](C)[C@@H](O[C@@H]2O[C@H](C)C[C@H](N(C)C)[C@H]2O)[C@](C)(OC)C[C@@H](C)C(=O)[C@H](C)[C@@H](O)[C@]1(C)O [CLARITHROMYCIN]	inactive	inactive	inactive	32	inactive	inactive	inactive	4 µg/mL (≈ 5.35 µM)	> 64 µg/mL	0.125 µg/mL (≈ 0.167 µM)	> 64 µg/mL									
O=C(O)c1cn(C2CC2)c2cc(N3CCNCC3)c(F)cc2c1=O												inactive								
CCCCc1ccc(C2=NOC(COc3ccc(F)c(C(N)=O)c3F)C2)cc1 (configuration not stated)	1	2	2	1	0.5 µg/mL (≈ 1.29 µM)	1 µg/mL (≈ 2.57 µM)	0.5 µg/mL (≈ 1.29 µM)	0.5 µg/mL (≈ 1.29 µM)	0.5 µg/mL (≈ 1.29 µM)	0.5 µg/mL (≈ 1.29 µM)	0.25 µg/mL (≈ 0.644 µM)		Active	Active	> 64 µg/mL	> 64 µg/mL	0.5 µg/mL (≈ 1.29 µM)	≤ 0.125 µg/mL	0.5 µg/mL (≈ 1.29 µM)	Ratio [13]: 2; Ratio [14]: 2; Ratio [15]: 8; Ratio [16]: 64; Ratio [17]: 4; Activity [18]: <1 10^3CFU/ml; IC50 [19]: > 64 µg/mL; cell length [22]: 29.3 µm; Activity [23]: <1 10^3CFU/ml; Activity [24]: <1 10^3CFU/ml; Activity [25]: Active; inhibition [26]: Dose-dependent effect; cell diameter [32]: 2.41 µm
CC(C)(C)c1ccc(C2=NOC(COc3ccc(F)c(C(N)=O)c3F)C2)cc1 (configuration not stated)									4 µg/mL (≈ 10.3 µM)	4 µg/mL (≈ 10.3 µM)	2 µg/mL (≈ 5.15 µM)				> 64 µg/mL	> 64 µg/mL	4 µg/mL (≈ 10.3 µM)	≤ 0.125 µg/mL	0.25 µg/mL (≈ 0.644 µM)	
CC(=O)NC[C@H]1CN(c2ccc(N3CCOCC3)c(F)c2)C(=O)O1 [LINEZOLID]					64 µg/mL (≈ 190 µM)	> 64 µg/mL	> 64 µg/mL	> 64 µg/mL	1 µg/mL (≈ 2.96 µM)			inactive	Active		> 64 µg/mL	> 64 µg/mL	1 µg/mL (≈ 2.96 µM)	1 µg/mL (≈ 2.96 µM)	0.5 µg/mL (≈ 1.48 µM)	
CCCCc1ccc(C2=NO[C@H](COc3ccc(F)c(C(N)=O)c3F)C2)cc1									≤ 0.125 µg/mL	0.25 µg/mL (≈ 0.644 µM)	≤ 0.125 µg/mL			Active	> 64 µg/mL	> 64 µg/mL	0.25 µg/mL (≈ 0.644 µM)	≤ 0.125 µg/mL	≤ 0.125 µg/mL	
